Screens (PubChem BioAssay)
KLK7 zymogen act: proKLK7 zymogen activators, primary screen, biochemical, fluorescence intensity; hit rate 0.9% among 370,000; AID 652039, 2013; activation, % at 7 µM; purified proKLK7, EDANS-DABCYL substrate fluorescence; 100% is mature enzyme control, 0% vehicle;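 active = activation above the mean of all tested compounds plus 3 SD, computed per campaign excluding outliers beyond control limits, cut at about 13% in these data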
ADAM17 inh: ADAM17 inhibitors, primary screen, biochemical, QFRET. inhibition, % at 6.95 µM. hit rate 0.83% among 370,000. recombinant ADAM17, EDANS/DABCYL FRET peptide cleavage;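 active = inhibition above the mean of compounds lying between control limits plus 3 SD, set per campaign, cut at about 8.5% in these data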
JMJD2C inh: inhibitors of GASC-1 histone demethylase, primary screen, biochemical, fluorescence, DELFIA europium | GST-JMJD2C(1-420) H3K9me3 demethylation | inhibition, % at 2.35 µM | hit rate 0.069% among 330,000 | AID 2099, 2009;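 active = more than half of a compound's replicate wells show inhibition beyond 50%, single wells judged on their own value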;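 also: signal counts dimethyl H3K9 product captured on neutravidin plate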
NR2E3 ag-1: NR2E3 agonists in two-hybrid cells, primary screen, cell-based, luminescence, CHO-S, Gal4-NCOR/VP16-NR2E3; luciferase; Photoreceptor-specific nuclear receptor (Homo sapiens), Q9Y5X4; inhibition of corepressor binding, % at 3.98 µM; hit rate 0.35% among 360,000; AID 602229, 2012;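 active = inhibition above the mean of all tested compounds plus 3 SD, cut at about 70% in these data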;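 also: higher means lower luciferase signal from less NR2E3 corepressor binding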
Target sequence (Q9Y5X4 whole entry, looked up, the tested form may be a part): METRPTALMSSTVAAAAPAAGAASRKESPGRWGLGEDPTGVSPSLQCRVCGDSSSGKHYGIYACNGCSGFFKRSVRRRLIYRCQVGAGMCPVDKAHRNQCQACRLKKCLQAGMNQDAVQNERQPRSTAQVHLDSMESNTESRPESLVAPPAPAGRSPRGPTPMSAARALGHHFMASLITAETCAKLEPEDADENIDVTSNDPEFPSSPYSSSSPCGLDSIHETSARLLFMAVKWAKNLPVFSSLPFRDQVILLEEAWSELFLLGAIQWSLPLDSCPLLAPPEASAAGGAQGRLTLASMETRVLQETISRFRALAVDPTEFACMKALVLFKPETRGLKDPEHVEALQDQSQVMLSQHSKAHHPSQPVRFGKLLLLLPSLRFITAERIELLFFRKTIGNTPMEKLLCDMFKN
ADAM10 inh: human ADAM10 inhibitors, primary screen, biochemical, QFRET, HTS; recombinant ADAM10, EDANS/DABCYL FRET peptide cleavage, 3 h; inhibition, % at 7 µM; hit rate 0.62% among 370,000;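 active = inhibition above a per-campaign cutoff equal to the mean of compounds falling between control-based bounds plus 3 SD, cut at about 20% in these data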
NR2E3 ag-2: inhibitors of NR2E3-RetCOR corepressor binding, primary screen, NR2E3 agonist project, biochemical, TR-FRET, GST-NR2E3, biotin-RetCOR; Photoreceptor-specific nuclear receptor (Homo sapiens), Q9Y5X4; 1536-well; inhibition of corepressor binding, % at 4.78 µM; hit rate 0.12% among 320,000; AID 2300, 2010;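 active = percent inhibition above the cutoff of mean plus 3 SD of all tested compounds, set per screening campaign, cut at about 20% in these data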
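System: GST-tagged NR2E3 plus biotinylated RetCOR corepressor; Buffer or medium: pH 7.5 Tris-based buffer; Probe or stimulus: RetCOR corepressor, biotinylated, 7 nM; Doses: compound at 4.8 µM, single dose; Schedule: 5 h incubation at 4 °C; Technique: time-resolved FRET; Evaluation: percent inhibition of TR-FRET ratio; Replication: one well per compound, singlicate testing.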
proKLK7 act conf: proKLK7 zymogen activators, confirmation, biochemical, fluorescence intensity, triplicate. hit rate 68% among 3,200. shares compounds with KLK7 zymogen act. purified proKLK7, EDANS-DABCYL substrate fluorescence; scaled: vehicle 0, mature enzyme 100. AID 686949, 2013. activation, % at 7 µM;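 active = activation, as change over the incubation, above the mean of all tested compounds plus 3 SD, cut at about 13% in these data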
EDANS-DABCYL int: EDANS-DABCYL substrate optical interference, artefact control for kallikrein-7 zymogen activator project, biochemical, fluorescence intensity, high throughput; activation, % at 7 µM; hit rate 80% among 3,200; no enzyme, 4 h; solvent 0%, active enzyme control 100%; shares compounds with KLK7 zymogen act; AID 686952, 2013;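 active = activation above the all-compound mean plus 3 SD, ignoring values outside control-based bounds, cut at about 4.8% in these data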;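 also: value is the 4 h activation minus the activation read at time zero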
Hits are given with their value; . = inactive; / = no result shown. Sampled rows, rich in hits. Any-hit rate of the full collection: about 2.5%.

SMILES | KLK7 zymogen act | ADAM17 inh | JMJD2C inh | NR2E3 ag-1 | ADAM10 inh | NR2E3 ag-2 | proKLK7 act conf | EDANS-DABCYL int
COc1ccc(-c2c(Cc3ccccc3)nc(NC(=O)c3ccccc3)n2Cc2ccccc2)cc1 | . | . | / | / | . | / | / | /
COc1ccc(OC)c(/C=C/C(=O)OCC(=O)N2CCCCC2)c1 | 22.1 | . | . | . | . | / | 14.2 | 13.7
O=C(C1CC=CCC1)N1CCC(CO)(Cc2ccc(Cl)cc2)CC1 (stereo unspecified) | . | . | . | . | . | . | / | /
O=C(C[C@H]1CC[C@@H]2[C@H](COC[C@@H](O)CN2Cc2cccc(F)c2)O1)NCC1CCCCC1 | . | . | / | / | . | / | / | /
CC(NC(=O)C1CCN(C(=O)[C@@H]2Cc3ccccc3CN2)CC1)c1ccccc1 (stereo partly specified) | . | . | . | . | . | . | / | /
CN1CCN(c2ccc(-c3cccc4nccn34)cn2)CC1 | 50 | . | / | . | . | / | 22 | 19
CC(C)C(=O)Nc1ccc(-c2nc3ncccc3o2)cc1 | 14 | . | . | . | . | . | . | 6.6
CCOc1ccc(C(=O)/C=C/Nc2ccc(S(=O)(=O)Nc3cc(C)nc(C)n3)cc2)cc1 | 147 | . | . | / | . | . | 238 | 177
C[C@H](O)[C@@H]1C(=O)N2CCc3c([nH]c4ccccc34)[C@@H]2C[C@@H]1N(C)Cc1ccc(Cl)cc1 | 52 | . | / | . | . | / | 13 | 13
COC(=O)CSc1nc2ccccn2c(=O)c1C=O | 59 | . | . | . | . | . | 77 | 69
CN(C)Cc1c(O)c(Cl)cc2c3c(c(=O)oc12)CCCC3 | 47 | . | . | . | . | . | 70 | 72
COc1ccc2c(c1OC)C(=O)OC2CC(=O)c1ccc2c(c1)OCO2 (stereo unspecified) | 18 | . | . | . | . | . | . | 12
Cc1cc(NC(=O)COC(=O)CSc2nc3cc(Cl)ccc3n2Cc2ccccc2)no1 | 12.8 | . | . | . | . | . | . | .
C[C@@H]1CCCN1[C@H]1CS(=O)(=O)N[C@@H]1COCc1ccccc1 | . | . | / | . | . | / | / | /
O=C(c1ccc(Cl)cc1Cl)c1ncc(C(F)(F)F)cc1Cl | . | . | . | . | . | . | / | /
COc1ccc(/C=C(\NC(=O)c2ccccc2)C(=O)N/N=C/c2sccc2C)cc1 | . | . | . | . | . | . | / | /
O=C(CN1CCN(C2CCCCC2)CC1)c1ccc2cc[nH]c2c1 | 22 | . | . | . | . | . | 20 | 20
O=C(O)c1ccc2cccnc2c1O | . | . | . | . | . | . | / | /
CC(=O)Nc1cccc(-c2cccc3nccn23)c1 | 18 | . | / | . | . | / | 24 | 27
Nc1cnnc(N/N=C\c2ccccc2)c1Cl | 13 | . | . | . | . | . | . | .
C#CCOc1ccc(C2C3=C(COC3=O)Nc3cc4c(cc32)OCO4)cc1OC (stereo unspecified) | 69 | . | . | . | . | / | . | .
NC(=O)NOCc1cccc(Cl)c1 | . | . | . | . | . | . | / | /
COc1ccc(/C=N\NC(=S)SCN2C(=O)C3CCC(C)(C2=O)C3(C)C)cc1 (stereo unspecified) | . | . | . | . | . | . | / | /
CCOc1ccccc1NC(=O)CN(c1ccc(Cl)cc1)S(C)(=O)=O | . | . | . | . | . | . | / | /
